# Measured values as given in ChEMBL document CHEMBL1154044, “5-Nitro-2-furyl derivative actives against Trypanosoma cruzi: preliminary in vivo studies” (Eur J Med Chem, 2009).
# Assays:
# Mus musculus [1] = assay: Toxicity in CD1 mouse assessed as haemoglobin level at 450 mg/kg, po after 3 days; type: organism-based; design: dose 450 mg/kg, route oral; conditions: in vivo, 72 h
# Procedure, shortened: (§1)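 Healthy female CD1 mice (5–7 per group) received a single oral dose of 450 mg/kg or an i.p. dose of 300 mg/kg, with vehicle controls. On day 3 they were sacrificed under ether anaesthesia. Blood was drawn from the subclavian artery and kept at 0 °C in EDTA or heparin. Leukocytes, haemoglobin, haematocrit, GPT and GOT were measured within 24 h and compared with normal ranges.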
# Mus musculus [2] = assay: Toxicity in CD1 mouse assessed as increase in weight respect to day zero at 300 mg/kg, ip after 3 days; type: organism-based; design: dose 300 mg/kg, route intraperitoneal; conditions: in vivo, 72 h
# Procedure, shortened: (§2)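 Healthy 2-month-old female CD1 mice (20–22 g, 5–7 per group) received one dose. Oral doses of 450 or 300 mg/kg were given by intragastric syringe; i.p. doses of 300 or 150 mg/kg by injection. Drugs were suspended in saline:Tween 80 (4:1), and a vehicle-only control was included. Mice were weighed and observed daily for 3 days. Weight change is expressed as percent relative to day zero.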
# Mus musculus [3] = assay: Toxicity in CD1 mouse assessed as hematocrite level at 450 mg/kg, po after 3 days; type: organism-based; design: dose 450 mg/kg, route oral; conditions: in vivo, 72 h; procedure, shortened: as §1
# Mus musculus [4] = assay: Toxicity in CD1 mouse assessed as haemoglobin level at 300 mg/kg, ip after 3 days; type: organism-based; design: dose 300 mg/kg, route intraperitoneal; conditions: in vivo, 72 h; procedure, shortened: as §1
# Mus musculus [5] = assay: Toxicity in CD1 mouse assessed as leukocyte level at 450 mg/kg, po after 3 days; type: organism-based; design: dose 450 mg/kg, route oral; conditions: in vivo, 72 h; procedure, shortened: as §1
# Mus musculus [6] = assay: Toxicity in CD1 mouse brain at 450 mg/kg, po after 3 days by histological study; type: organism-based; design: dose 450 mg/kg, route oral; conditions: in vivo, 72 h
# Procedure, shortened: (§3)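 Healthy female CD1 mice (20–22 g), 5–7 per group, given a single oral (intragastric) or i.p. dose in saline:Tween 80 (4:1) vehicle. Sacrificed on day 3 after ether anaesthesia. Organs fixed in 10% aqueous formalin for histology. Scored against untreated animals from no change to +++ (many changes).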
# Mus musculus [7] = assay: Toxicity in CD1 mouse kidney at 450 mg/kg, po after 3 days by histological study; type: organism-based; design: dose 450 mg/kg, route oral; conditions: in vivo, 72 h; procedure, shortened: as §3
# Mus musculus [8] = assay: Toxicity in CD1 mouse heart at 300 mg/kg, ip after 3 days by histological study; type: organism-based; design: dose 300 mg/kg, route intraperitoneal; conditions: in vivo, 72 h; procedure, shortened: as §3
# Mus musculus [9] = assay: Toxicity in CD1 mouse assessed as decrease in weight respect to day zero at 450 mg/kg, po after 3 days; type: organism-based; design: dose 450 mg/kg, route oral; scale not given: the % may be the effect or the level left; conditions: in vivo, 72 h; procedure, shortened: as §2
# Mus musculus [10] = assay: Toxicity in CD1 mouse assessed as survival at 300 mg/kg, ip after 3 days; type: organism-based; design: dose 300 mg/kg, route intraperitoneal; conditions: in vivo, 72 h
# Procedure, shortened: (§4)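 Healthy 2-month-old female CD1 mice (20–22 g), groups of 5–7, given one oral dose by intragastric syringe or one i.p. injection. Compound suspended in saline:Tween 80 (4:1) with sonication just before dosing; vehicle-treated controls included. Weighed and observed daily over 3 days for skin, physical aspect, activity and faeces; survival recorded at day 3.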
# Mus musculus [11] = assay: Toxicity in CD1 mouse assessed as survival at 450 mg/kg, po after 3 days; type: organism-based; design: dose 450 mg/kg, route oral; conditions: in vivo, 72 h; procedure, shortened: as §4
# Mus musculus [12] = assay: Toxicity in CD1 mouse assessed as glutamic-pyruvate transaminase level at 450 mg/kg, po after 3 days; type: organism-based; design: dose 450 mg/kg, route oral; conditions: in vivo, 72 h; procedure, shortened: as §1
# Mus musculus [13] = assay: Toxicity in CD1 mouse liver at 300 mg/kg, ip after 3 days by histological study; type: organism-based; design: dose 300 mg/kg, route intraperitoneal; conditions: in vivo, 72 h; procedure, shortened: as §3
# Mus musculus [14] = assay: Toxicity in CD1 mouse lung at 450 mg/kg, po after 3 days by histological study; type: organism-based; design: dose 450 mg/kg, route oral; conditions: in vivo, 72 h; procedure, shortened: as §3
# Trypanosoma cruzi = assay: Growth inhibition of Trypanosoma cruzi Tulahuen 2 epimastigote at 5 uM after 5 days; type: functional; design: Activity: scale not given: the % may be the effect or the level left; conditions: for inhibition of growth at 5 µM: Trypanosoma cruzi, Tulahuen 2, 120 h, read-out: GI
# Mus musculus [15] = assay: Toxicity in CD1 mouse assessed as glutamic-oxalacetate transaminase level at 300 mg/kg, ip after 3 days; type: organism-based; design: dose 300 mg/kg, route intraperitoneal; conditions: in vivo, 72 h; procedure, shortened: as §1
# Mus musculus [16] = assay: Toxicity in CD1 mouse assessed as glutamic-oxalacetate transaminase level at 450 mg/kg, po after 3 days; type: organism-based; design: dose 450 mg/kg, route oral; conditions: in vivo, 72 h; procedure, shortened: as §1
# Mus musculus [17] = assay: Toxicity in CD1 mouse kidney at 300 mg/kg, ip after 3 days by histological study; type: organism-based; design: dose 300 mg/kg, route intraperitoneal; conditions: in vivo, 72 h; procedure, shortened: as §3
# Mus musculus [18] = assay: Toxicity in CD1 mouse intestine at 300 mg/kg, ip after 3 days by histological study; type: organism-based; design: dose 300 mg/kg, route intraperitoneal; conditions: in vivo, 72 h; procedure, shortened: as §3
# Mus musculus [19] = assay: Toxicity in CD1 mouse lung at 300 mg/kg, ip after 3 days by histological study; type: organism-based; design: dose 300 mg/kg, route intraperitoneal; conditions: in vivo, 72 h; procedure, shortened: as §3
# Mus musculus [20] = assay: Toxicity in CD1 mouse assessed as glutamic-pyruvate transaminase level at 300 mg/kg, ip after 3 days; type: organism-based; design: dose 300 mg/kg, route intraperitoneal; conditions: in vivo, 72 h; procedure, shortened: as §1
# Mus musculus [21] = assay: Toxicity in CD1 mouse liver at 450 mg/kg, po after 3 days by histological study; type: organism-based; design: dose 450 mg/kg, route oral; conditions: in vivo, 72 h; procedure, shortened: as §3
# Mus musculus [22] = assay: Toxicity in CD1 mouse heart at 450 mg/kg, po after 3 days by histological study; type: organism-based; design: dose 450 mg/kg, route oral; conditions: in vivo, 72 h; procedure, shortened: as §3
# Mus musculus [23] = assay: Toxicity in CD1 mouse intestine at 450 mg/kg, po after 3 days by histological study; type: organism-based; design: dose 450 mg/kg, route oral; conditions: in vivo, 72 h; procedure, shortened: as §3
# Mus musculus [24] = assay: Toxicity in CD1 mouse brain at 300 mg/kg, ip after 3 days by histological study; type: organism-based; design: dose 300 mg/kg, route intraperitoneal; conditions: in vivo, 72 h; procedure, shortened: as §3
# Mus musculus [25] = assay: Toxicity in CD1 mouse assessed as leukocyte level at 300 mg/kg, ip after 3 days; type: organism-based; design: dose 300 mg/kg, route intraperitoneal; conditions: in vivo, 72 h; procedure, shortened: as §1
# Mus musculus [26] = assay: Toxicity in CD1 mouse assessed as increase in weight respect to day zero at 450 mg/kg, po after 3 days; conditions: in vivo, 72 h
# Mus musculus [27] = assay: Toxicity in CD1 mouse assessed as hematocrite level at 300 mg/kg, ip after 3 days; type: organism-based; design: dose 300 mg/kg, route intraperitoneal; conditions: in vivo, 72 h; procedure, shortened: as §1
SMILES,Activity (Mus musculus [1]) [g/dL],Activity (Mus musculus [2]) [%],Activity (Mus musculus [4]) [g/dL],Activity (Mus musculus [5]) [µL⁻¹],Activity (Mus musculus [6]),Activity (Mus musculus [7]),Activity (Mus musculus [8]),Activity (Mus musculus [9]) [%],Activity (Mus musculus [12]) [IU/L],Activity (Mus musculus [13]),Activity (Mus musculus [14]),Activity (Mus musculus [16]) [IU/L],Activity (Mus musculus [17]),Activity (Mus musculus [18]),Activity (Mus musculus [19]),Activity (Mus musculus [21]),Activity (Mus musculus [22]),Activity (Mus musculus [23]),Activity (Mus musculus [24]),Activity (Mus musculus [25]) [µL⁻¹],further results
CCCCCCNC(=O)/C=C/c1ccc([N+](=O)[O-])o1,11.5,2,11.3,86000,Non-toxic,Non-toxic,Toxic,0,22.7,Toxic,Toxic,69.8,Non-toxic,Non-toxic,Toxic,Toxic,Toxic,Non-toxic,Non-toxic,12100,Activity (Mus musculus [3]): 30.4%; Activity (Mus musculus [10]): Non-toxic; Activity (Mus musculus [11]): Non-toxic; inhibition of growth at 5 µM (Trypanosoma cruzi): 82%; Activity (Mus musculus [15]): 129 IU/L; Activity (Mus musculus [20]): 52.8 IU/L
CCCCCCCCOC(=O)N/N=C/C=C/c1ccc([N+](=O)[O-])o1,13.9,1,13.4,7750,Non-toxic,Toxic,Non-toxic,,70.2,Toxic,Non-toxic,84,Non-toxic,Non-toxic,Non-toxic,Toxic,Non-toxic,Non-toxic,Non-toxic,10600,Activity (Mus musculus [11]): Non-toxic; inhibition of growth at 5 µM (Trypanosoma cruzi): 92%; Activity (Mus musculus [15]): 57 IU/L; Activity (Mus musculus [26]): 2%; Activity (Mus musculus [20]): 50.7 IU/L
CCCCCCCCOC(=O)N/N=C/c1ccc([N+](=O)[O-])o1,11.9,4,13.8,6600,Non-toxic,Non-toxic,Non-toxic,11,30,Toxic,Non-toxic,119,Non-toxic,Non-toxic,Non-toxic,Toxic,Non-toxic,Non-toxic,Non-toxic,5300,Activity (Mus musculus [3]): 36.4%; Activity (Mus musculus [27]): 43.6%; Activity (Trypanosoma cruzi): 84%
CCCCCCCOC(=O)N/N=C/C=C/c1ccc([N+](=O)[O-])o1,13.4,4,14.2,9010,Non-toxic,Non-toxic,Non-toxic,0,62.7,Toxic,Non-toxic,139,Non-toxic,Non-toxic,Non-toxic,Toxic,Non-toxic,Non-toxic,Non-toxic,11100,Activity (Mus musculus [3]): 39.4%; Activity (Mus musculus [10]): Non-toxic; Activity (Mus musculus [11]): Non-toxic; inhibition of growth at 5 µM (Trypanosoma cruzi): 90%; Activity (Mus musculus [15]): 77.7 IU/L; Activity (Mus musculus [20]): 46.1 IU/L
CCCCOC(=O)N/N=C/C=C/c1ccc([N+](=O)[O-])o1,13.5,2,11.8,26600,Non-toxic,Non-toxic,Non-toxic,2,22.6,Toxic,Non-toxic,72,Non-toxic,Non-toxic,Non-toxic,Toxic,Non-toxic,Non-toxic,Non-toxic,31800,Activity (Mus musculus [10]): Non-toxic; Activity (Mus musculus [27]): 37.2%; Activity (Mus musculus [11]): Non-toxic; inhibition of growth at 5 µM (Trypanosoma cruzi): 87%; Activity (Mus musculus [15]): 76.5 IU/L; Activity (Mus musculus [20]): 17 IU/L
